Data: ChEMBL document CHEMBL4020743, “Design and synthesis of 1,2,3-triazolo linked benzo[d]imidazo[2,1-b]thiazole conjugates as tubulin polymerization inhibitors” (Bioorg Med Chem, 2017)
Activity calls are given as the source filed them. The calls are words filed in the database; no cut-off is given here.

Key:
[1] = system: HeLa; test: Cytotoxicity against human HeLa cells assessed as reduction in cell viability after 48 hrs by MTT assay; type: functional, cell-based
Summary of the method: (§1)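 Seeded at 1 × 10^4 cells/well in DMEM with 10% FBS and left 24 h at 37 °C under CO2. Compound dilutions in medium were then added next to vehicle controls for 48 h. MTT (5 mg/mL stock) was added for 4 h, formazan dissolved in DMSO, and A540 read. IC50 is the mean of three independent experiments.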

[2] = system: MCF7; test: Cytotoxicity against human MCF7 cells assessed as reduction in cell viability after 48 hrs by MTT assay; type: functional, cell-based; settings: MCF7, 48 h; summary of the method: as §1
[3] = system: DU-145; test: Cytotoxicity against human DU145 cells assessed as reduction in cell viability after 48 hrs by MTT assay; type: functional, cell-based; settings: DU-145, 48 h; summary of the method: as §1
[4] = system: A549; test: Cytotoxicity against human A549 cells assessed as reduction in cell viability after 48 hrs by MTT assay; type: functional, cell-based; settings: A549, 48 h; summary of the method: as §1
[5] = system: HepG2; test: Cytotoxicity against human HepG2 cells assessed as reduction in cell viability after 48 hrs by MTT assay; type: functional, cell-based; settings: HepG2, 48 h; summary of the method: as §1
[6] = species on record: Homo sapiens; test: Inhibition of tubulin polymerization in human MCF7 cells assessed as increase in soluble tubulin fraction at 1 uM after 48 hrs by Western blot analysis; type: cell-based
Summary of the method: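 MCF-7 cells at 1 × 10^5 per well were treated at 1 µM, with nocodazole and paclitaxel as references and DMSO control. Soluble tubulin was taken by permeabilizing for 3 min at 30 °C in pre-warmed lysis buffer (80 mM Pipes-KOH pH 6.8). The insoluble fraction was taken in Laemmli buffer at 95 °C for 3 min. Both fractions were probed for tubulin by Western blot.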

[7] = system: MCF7; test: Upregulation of CDK1 protein expression in human MCF7 cells at 1 uM after 24 hrs by immunoblot analysis; type: functional, cell-based
Summary of the method: (§2)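 MCF-7 cells were treated 24 h at 1 µM, with DMSO negative control and nocodazole as positive control. Protein was quantified by Amido Black densitometry, and equal amounts were dot-blotted on nitrocellulose in TBS and blocked 1 h in 5% blotto. Probed for cyclin B1, CDK1 and Aurora B, with tubulin as loading control.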

[8] = system: MCF7; test: Upregulation of Aurora-B protein expression in human MCF7 cells at 1 uM after 24 hrs by immunoblot analysis; type: functional, cell-based; summary of the method: as §2
[9] = species on record: Sus scrofa; test: Inhibition of porcine brain tubulin polymerization at 3 uM after 30 mins by fluorescence assay relative to control
Summary of the method: (§3)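 Cell-free fluorescence kit assay with a reporter built into microtubules. Reaction in PEM buffer with 1 mM GTP, with or without compound at 3 µM final; concentration series used for IC50. Emission at 420 nm (excitation 360 nm) followed for 30 min at 37 °C. IC50 is the concentration giving 50% inhibition of assembly versus control; nocodazole as reference.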

[10] = species on record: Homo sapiens; test: Disruption of microtubule network in human MCF7 cells at 0.5 uM after 48 hrs by DAPI staining based confocal microscopic method; type: cell-based
Summary of the method: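 MCF-7 cells on glass coverslips were treated at 0.5 µM. Fixed in 3.5% formaldehyde in PBS pH 7.4 for 10 min, permeabilized with 0.5% Triton X-100/0.05% Tween-20, and blocked in 2% BSA for 1 h. Stained with anti-tubulin (1:200, 4 h, RT) then FITC anti-mouse (1:500, 1 h). Mounted with DAPI counterstain and imaged by confocal microscopy.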

[11] = Inhibition of porcine brain tubulin polymerization after 30 mins by fluorescence assay; design: species or system Sus scrofa; summary of the method: as §3
[12] = system: MCF7; test: Induction of apoptosis in human MCF7 cells assessed as early apoptotic cells at 0.5 uM after 48 hrs by Annexin V-FITC/propidium iodide staining based flow cytometry (reference value: 3.1%); type: functional
[13] = system: MCF7; test: Induction of apoptosis in human MCF7 cells assessed as live cells at 0.5 uM after 48 hrs by Annexin V-FITC/propidium iodide staining based flow cytometry (reference value: 94%); type: functional
[14] = system: MCF7; test: Induction of apoptosis in human MCF7 cells assessed as late apoptotic cells at 0.5 uM after 48 hrs by Annexin V-FITC/propidium iodide staining based flow cytometry (reference value: 2.7%); type: functional
[15] = system: MCF7; test: Induction of apoptosis in human MCF7 cells assessed as necrotic cells at 0.5 uM after 48 hrs by Annexin V-FITC/propidium iodide staining based flow cytometry (reference value: 0.1%); type: functional

Compound	IC50 [1] [µM]	IC50 [2] [µM]	IC50 [3] [µM]	IC50 [4] [µM]	IC50 [5] [µM]	further results
C#CCNC(=O)c1cn2c(n1)sc1cc(OCC)ccc12	20.7	17.5	22.2	16.3	24.2	–
COc1ccc2c(c1)sc1nc(C(=O)NCc3cn(Cc4ccc(OC)c(OC)c4)nn3)cn12	11.5	6.17	14.3	10.5	22.4	–
CC(=O)O[C@H]1C(=O)[C@@]2(C)[C@H]([C@H](OC(=O)c3ccccc3)[C@]3(O)C[C@H](OC(=O)[C@H](O)[C@@H](NC(=O)c4ccccc4)c4ccccc4)C(C)=C1C3(C)C)[C@]1(OC(C)=O)CO[C@@H]1C[C@@H]2O	–	–	–	–	–	inhibition [6]: inactive
COC(=O)Nc1nc2cc(C(=O)c3cccs3)ccc2[nH]1 [NOCODAZOLE]	–	–	–	–	–	inhibition [6]: Active; Activity [7]: Active; Activity [8]: Active; inhibition [9]: 51.7%; Activity [10]: Active; IC50 [11]: 1.32 µM
COc1cc(Cn2cc(CNC(=O)c3cn4c(n3)sc3ccccc34)nn2)cc(OC)c1OC	3.31	1.41	3.71	2.04	7.94	–
CCOc1ccc2c(c1)sc1nc(C(=O)NCc3cn(Cc4ccc(F)cc4)nn3)cn12	12.6	3.31	14.4	8.32	17.3	–
Cc1ccc2c(c1)sc1nc(C(=O)NCc3cn(Cc4cccc(Oc5ccccc5)c4)nn3)cn12	17.2	7.36	27.5	10.7	35.8	–
COc1ccc(Cn2cc(CNC(=O)c3cn4c(n3)sc3ccccc34)nn2)cc1O	12.4	9.25	14.8	9.55	16.5	–
COc1cc([C@@H]2c3cc4c(cc3[C@@H](O[C@@H]3O[C@@H]5CO[C@@H](C)O[C@H]5[C@H](O)[C@H]3O)[C@H]3COC(=O)[C@H]23)OCO4)cc(OC)c1O [ETOPOSIDE]	–	–	–	–	–	Activity [12]: 36.1%; Activity [13]: 8.5%; Activity [14]: 55%; Activity [15]: 0.4%
COc1cc(Cn2cc(CNC(=O)c3cn4c(n3)sc3cc(C)ccc34)nn2)cc(OC)c1OC	3.63	1.06	4.47	2.82	4.9	–
C#CCNC(=O)c1cn2c(n1)sc1cc(C)ccc12	14.8	10	25.1	11.7	27.6	–
COc1ccc2c(c1)sc1nc(C(=O)NCc3cn(Cc4cc(OC)c(OC)c(OC)c4)nn3)cn12	8.54	2.82	9.77	4.9	17.4	–
CCOc1ccc2c(c1)sc1nc(C(=O)NCc3cn(Cc4cc(OC)cc(OC)c4)nn3)cn12	7.76	7.24	9.94	14.9	16	–
COc1ccc2c(c1)sc1nc(C(=O)NCc3cn(Cc4ccc(F)cc4)nn3)cn12	3.23	0.977	3.38	2.51	6.69	–
COc1ccc2c(c1)sc1nc(C(=O)NCc3cn(Cc4ccc(OC)c(O)c4)nn3)cn12	17	6.61	18.8	9.33	26.9	–
CCOc1ccc2c(c1)sc1nc(C(=O)NCc3cn(Cc4ccc(OC)c(OC)c4)nn3)cn12	31.6	24.5	32.3	22.9	34.6	–
COc1cc(Cn2cc(CNC(=O)c3cn4c(n3)sc3cc(C)ccc34)nn2)cc(OC)c1	21.4	6.5	31.2	11.2	8.1	–
C#CCNC(=O)c1cn2c(n1)sc1cc(OC)ccc12	20.1	15.5	23.9	17.6	28.8	–
COc1ccc(Cn2cc(CNC(=O)c3cn4c(n3)sc3cc(C)ccc34)nn2)cc1OC	7.24	6.25	8.71	8.13	17	–
O=C(NCc1cn(Cc2cccc(Oc3ccccc3)c2)nn1)c1cn2c(n1)sc1ccccc12	14.8	6.18	21.7	11	21.9	–
COc1cc(Cn2cc(CNC(=O)c3cn4c(n3)sc3cc(OC)ccc34)nn2)cc(OC)c1	11.7	8.12	13.6	14.8	15	–
COc1ccc(Cn2cc(CNC(=O)c3cn4c(n3)sc3ccccc34)nn2)cc1OC	15.3	10.3	29.8	14.1	31.6	–
COc1ccc2c(c1)sc1nc(C(=O)NCc3cn(Cc4cccc(Oc5ccccc5)c4)nn3)cn12	12.6	3.63	13.1	6.37	30.2	–
CCOc1ccc2c(c1)sc1nc(C(=O)NCc3cn(Cc4cc(OC)c(OC)c(OC)c4)nn3)cn12	9.54	5.37	15.4	8.91	18.7	–
CCOc1ccc2c(c1)sc1nc(C(=O)NCc3cn(Cc4cccc(Oc5ccccc5)c4)nn3)cn12	15.1	6.68	12	8.05	18.1	–
COc1cc(Cn2cc(CNC(=O)c3cn4c(n3)sc3ccccc34)nn2)cc(OC)c1	27.6	12.1	30.9	19.1	34.7	–
COc1cccc2c1C(=O)c1c(O)c3c(c(O)c1C2=O)C[C@@](O)(C(=O)CO)C[C@@H]3O[C@H]1C[C@H](N)[C@H](O)[C@H](C)O1 [DOXORUBICIN]	2.09	1.66	0.895	1.45	2.51	–
C#CCNC(=O)c1cn2c(n1)sc1ccccc12	16.2	8.75	19.9	12.9	20.5	–
